From ChEMBL document CHEMBL5653631, “A Potent and Selective ULK1 Inhibitor Suppresses Autophagy and Sensitizes Cancer Cells to Nutrient Stress” (iScience, 2018)

Columns and labels:
[1] = target: Cell division cycle 7-related protein kinase (Homo sapiens) (UniProt O00311); assay: Inhibition of human recombinant CDC7 at 500 nM in presence of ATP by radiometric assay relative to control
[2] = target: Serine/threonine-protein kinase Nek7 (Homo sapiens) (UniProt Q8TDX7); assay: Inhibition of human recombinant NEK7 at 500 nM in presence of ATP by radiometric assay relative to control
[3] = target: Serine/threonine-protein kinase SIK3 (Homo sapiens) (UniProt Q9Y2K2); assay: Inhibition of human recombinant QSK at 500 nM in presence of ATP by radiometric assay relative to control
[4] = target: TGF-beta receptor type-2 (Homo sapiens) (UniProt P37173); assay: Inhibition of human recombinant TGFbR2 at 500 nM in presence of ATP by radiometric assay relative to control
[5] = target: Serine/threonine-protein kinase 25 (Homo sapiens) (UniProt O00506); assay: Inhibition of human recombinant YSK1 at 500 nM in presence of ATP by radiometric assay relative to control
[6] = target: T1, Tyrosine-protein kinase Mer (Homo sapiens) (UniProt Q12866); assay: Inhibition of human recombinant MER at 500 nM related to control ULK1
T1 sequence (whole entry): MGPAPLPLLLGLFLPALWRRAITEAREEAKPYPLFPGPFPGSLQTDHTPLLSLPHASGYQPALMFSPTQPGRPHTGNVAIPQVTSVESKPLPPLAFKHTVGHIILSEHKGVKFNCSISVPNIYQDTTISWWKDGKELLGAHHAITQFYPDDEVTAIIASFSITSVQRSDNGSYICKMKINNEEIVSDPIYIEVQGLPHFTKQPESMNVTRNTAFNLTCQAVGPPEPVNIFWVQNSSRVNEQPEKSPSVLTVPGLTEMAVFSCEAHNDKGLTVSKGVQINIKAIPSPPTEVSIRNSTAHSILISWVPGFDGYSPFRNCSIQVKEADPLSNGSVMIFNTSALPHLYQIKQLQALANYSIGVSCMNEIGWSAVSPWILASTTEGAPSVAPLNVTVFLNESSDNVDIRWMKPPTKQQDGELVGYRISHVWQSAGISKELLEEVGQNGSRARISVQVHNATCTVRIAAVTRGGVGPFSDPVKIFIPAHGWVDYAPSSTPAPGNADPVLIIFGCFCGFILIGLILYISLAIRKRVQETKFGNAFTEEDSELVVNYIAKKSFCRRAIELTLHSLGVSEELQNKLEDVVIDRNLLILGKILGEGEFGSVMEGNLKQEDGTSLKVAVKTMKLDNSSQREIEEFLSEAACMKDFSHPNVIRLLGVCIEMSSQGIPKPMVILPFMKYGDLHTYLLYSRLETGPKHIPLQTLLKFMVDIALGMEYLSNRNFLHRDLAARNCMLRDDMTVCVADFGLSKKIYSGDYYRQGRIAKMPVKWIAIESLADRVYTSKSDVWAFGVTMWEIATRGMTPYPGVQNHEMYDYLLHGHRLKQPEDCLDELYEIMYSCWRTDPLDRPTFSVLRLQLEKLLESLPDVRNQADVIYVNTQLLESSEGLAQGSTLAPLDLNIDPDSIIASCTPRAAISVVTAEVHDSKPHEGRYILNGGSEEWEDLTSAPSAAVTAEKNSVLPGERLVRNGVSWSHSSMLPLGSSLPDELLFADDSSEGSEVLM

[7] = target: Serine/threonine-protein kinase 32B (Homo sapiens) (UniProt Q9NY57); assay: Inhibition of human recombinant YANK2 at 500 nM related to control ULK1
[8] = target: Mitogen-activated protein kinase 9 (Homo sapiens) (UniProt P45984); assay: Inhibition of human recombinant JNK2 at 15 nM in presence of ATP by radiometric assay relative to control
[9] = target: Serine/threonine-protein kinase Nek6 (Homo sapiens) (UniProt Q9HC98); assay: Inhibition of human recombinant NEK6 at 15 nM in presence of ATP by radiometric assay relative to control
[10] = target: T2, Phosphorylase b kinase gamma catalytic chain, liver/testis isoform (Homo sapiens) (UniProt P15735); assay: Inhibition of human recombinant PHKg2 at 15 nM related to control ULK1
T2 sequence (whole entry): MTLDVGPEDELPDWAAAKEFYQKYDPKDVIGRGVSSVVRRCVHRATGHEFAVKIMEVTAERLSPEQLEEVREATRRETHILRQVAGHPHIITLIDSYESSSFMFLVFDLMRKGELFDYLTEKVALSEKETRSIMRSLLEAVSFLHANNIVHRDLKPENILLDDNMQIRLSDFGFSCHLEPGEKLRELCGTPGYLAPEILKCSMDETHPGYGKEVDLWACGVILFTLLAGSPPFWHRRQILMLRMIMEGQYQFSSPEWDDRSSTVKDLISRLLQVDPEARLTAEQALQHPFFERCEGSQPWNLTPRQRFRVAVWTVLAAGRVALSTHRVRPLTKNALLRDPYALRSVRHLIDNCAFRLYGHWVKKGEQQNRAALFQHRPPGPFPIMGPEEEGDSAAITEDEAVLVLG

[11] = target: Proto-oncogene tyrosine-protein kinase Src (Homo sapiens) (UniProt P12931); assay: Inhibition of human recombinant SRC at 15 nM related to control ULK1
[12] = target: Aurora kinase B (Homo sapiens) (UniProt Q96GD4); assay: Inhibition of human recombinant AurB at 40 nM in presence of ATP by radiometric assay relative to control
Outline: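 Part of a radiometric in vitro activity panel of 327 recombinant human kinases. Each kinase was tested in duplicate at one inhibitor concentration. Activity remaining was expressed as a percentage of the vehicle control, and percent inhibition was taken as 100 minus that value.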

[13] = target: Receptor-type tyrosine-protein kinase FLT3 (Homo sapiens) (UniProt P36888); assay: Inhibition of human recombinant FLT3 at 40 nM in presence of ATP by radiometric assay relative to control

Chain of Cell division cycle 7-related protein kinase (Homo sapiens) (O00311 whole entry, looked up): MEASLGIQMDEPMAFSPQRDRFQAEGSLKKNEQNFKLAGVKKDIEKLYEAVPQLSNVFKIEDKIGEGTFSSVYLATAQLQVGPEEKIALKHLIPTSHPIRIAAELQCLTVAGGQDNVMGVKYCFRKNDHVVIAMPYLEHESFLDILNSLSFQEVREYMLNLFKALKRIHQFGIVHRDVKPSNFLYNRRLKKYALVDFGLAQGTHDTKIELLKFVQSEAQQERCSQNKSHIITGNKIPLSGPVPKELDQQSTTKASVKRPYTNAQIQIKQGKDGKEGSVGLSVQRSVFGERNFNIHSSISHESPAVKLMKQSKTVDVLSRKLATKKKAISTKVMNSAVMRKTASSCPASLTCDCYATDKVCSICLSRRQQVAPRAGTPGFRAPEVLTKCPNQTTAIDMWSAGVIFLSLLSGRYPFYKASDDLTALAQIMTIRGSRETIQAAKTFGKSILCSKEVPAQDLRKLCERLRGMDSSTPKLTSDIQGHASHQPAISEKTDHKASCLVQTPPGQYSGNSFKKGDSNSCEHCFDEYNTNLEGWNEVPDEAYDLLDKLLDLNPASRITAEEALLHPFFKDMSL
Chain of Serine/threonine-protein kinase Nek6 (Homo sapiens) (Q9HC98 whole entry, canonical isoform): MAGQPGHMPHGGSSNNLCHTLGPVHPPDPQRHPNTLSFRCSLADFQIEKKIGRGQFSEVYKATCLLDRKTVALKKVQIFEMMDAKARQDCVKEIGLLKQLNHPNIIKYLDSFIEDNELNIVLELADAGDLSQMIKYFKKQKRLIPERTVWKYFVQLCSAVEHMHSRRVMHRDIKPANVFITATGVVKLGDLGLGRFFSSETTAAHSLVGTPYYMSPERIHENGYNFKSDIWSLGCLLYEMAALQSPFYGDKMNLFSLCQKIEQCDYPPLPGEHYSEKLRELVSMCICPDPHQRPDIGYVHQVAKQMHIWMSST
Chain of Serine/threonine-protein kinase 32B (Homo sapiens) (Q9NY57 whole entry): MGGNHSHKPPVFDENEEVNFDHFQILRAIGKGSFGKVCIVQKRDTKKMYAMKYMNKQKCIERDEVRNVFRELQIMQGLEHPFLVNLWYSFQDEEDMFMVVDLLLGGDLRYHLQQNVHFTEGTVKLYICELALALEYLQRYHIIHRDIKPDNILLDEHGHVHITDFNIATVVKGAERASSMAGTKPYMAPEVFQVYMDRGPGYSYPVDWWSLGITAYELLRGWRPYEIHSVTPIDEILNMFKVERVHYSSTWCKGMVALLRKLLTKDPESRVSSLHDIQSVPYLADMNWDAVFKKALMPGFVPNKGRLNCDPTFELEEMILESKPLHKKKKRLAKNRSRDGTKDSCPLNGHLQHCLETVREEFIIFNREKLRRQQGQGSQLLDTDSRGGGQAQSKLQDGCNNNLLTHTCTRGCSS
Chain of Serine/threonine-protein kinase Nek7 (Homo sapiens) (Q8TDX7 whole entry, looked up): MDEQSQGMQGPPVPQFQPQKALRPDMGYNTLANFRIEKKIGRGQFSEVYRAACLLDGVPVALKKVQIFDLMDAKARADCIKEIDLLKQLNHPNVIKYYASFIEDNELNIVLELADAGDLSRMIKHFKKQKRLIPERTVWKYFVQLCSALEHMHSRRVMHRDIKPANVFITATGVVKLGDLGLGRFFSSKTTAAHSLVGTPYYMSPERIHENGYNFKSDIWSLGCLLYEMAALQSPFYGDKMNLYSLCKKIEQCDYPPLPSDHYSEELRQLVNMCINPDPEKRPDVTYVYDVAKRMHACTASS
Chain of Mitogen-activated protein kinase 9 (Homo sapiens) (P45984 whole entry, looked up): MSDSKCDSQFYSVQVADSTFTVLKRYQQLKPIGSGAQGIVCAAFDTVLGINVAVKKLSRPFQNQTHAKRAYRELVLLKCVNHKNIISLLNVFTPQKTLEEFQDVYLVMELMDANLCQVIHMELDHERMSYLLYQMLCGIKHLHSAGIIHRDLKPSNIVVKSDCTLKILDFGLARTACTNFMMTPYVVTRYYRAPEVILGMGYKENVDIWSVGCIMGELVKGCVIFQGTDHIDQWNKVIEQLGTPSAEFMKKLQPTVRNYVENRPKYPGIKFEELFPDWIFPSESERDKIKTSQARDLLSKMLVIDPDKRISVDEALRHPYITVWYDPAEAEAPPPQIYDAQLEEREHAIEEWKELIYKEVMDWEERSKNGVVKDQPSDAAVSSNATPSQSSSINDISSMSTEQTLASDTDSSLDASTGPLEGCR
Chain of TGF-beta receptor type-2 (Homo sapiens) (P37173 whole entry): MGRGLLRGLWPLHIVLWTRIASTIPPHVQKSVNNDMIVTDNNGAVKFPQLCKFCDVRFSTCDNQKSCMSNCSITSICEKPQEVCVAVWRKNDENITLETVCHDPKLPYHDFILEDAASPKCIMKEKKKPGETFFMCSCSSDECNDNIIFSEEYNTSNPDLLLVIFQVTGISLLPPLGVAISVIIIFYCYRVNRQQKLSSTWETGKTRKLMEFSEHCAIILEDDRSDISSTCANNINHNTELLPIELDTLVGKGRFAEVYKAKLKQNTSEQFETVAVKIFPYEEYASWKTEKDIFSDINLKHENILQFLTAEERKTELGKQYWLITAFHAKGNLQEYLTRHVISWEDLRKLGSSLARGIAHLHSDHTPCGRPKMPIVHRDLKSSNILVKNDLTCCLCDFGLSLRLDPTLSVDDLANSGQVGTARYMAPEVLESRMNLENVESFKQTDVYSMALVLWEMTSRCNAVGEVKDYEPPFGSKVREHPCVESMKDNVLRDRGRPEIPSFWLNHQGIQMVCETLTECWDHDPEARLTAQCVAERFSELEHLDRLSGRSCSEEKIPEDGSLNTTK
Chain of Serine/threonine-protein kinase SIK3 (Homo sapiens) (Q9Y2K2 whole entry, looked up): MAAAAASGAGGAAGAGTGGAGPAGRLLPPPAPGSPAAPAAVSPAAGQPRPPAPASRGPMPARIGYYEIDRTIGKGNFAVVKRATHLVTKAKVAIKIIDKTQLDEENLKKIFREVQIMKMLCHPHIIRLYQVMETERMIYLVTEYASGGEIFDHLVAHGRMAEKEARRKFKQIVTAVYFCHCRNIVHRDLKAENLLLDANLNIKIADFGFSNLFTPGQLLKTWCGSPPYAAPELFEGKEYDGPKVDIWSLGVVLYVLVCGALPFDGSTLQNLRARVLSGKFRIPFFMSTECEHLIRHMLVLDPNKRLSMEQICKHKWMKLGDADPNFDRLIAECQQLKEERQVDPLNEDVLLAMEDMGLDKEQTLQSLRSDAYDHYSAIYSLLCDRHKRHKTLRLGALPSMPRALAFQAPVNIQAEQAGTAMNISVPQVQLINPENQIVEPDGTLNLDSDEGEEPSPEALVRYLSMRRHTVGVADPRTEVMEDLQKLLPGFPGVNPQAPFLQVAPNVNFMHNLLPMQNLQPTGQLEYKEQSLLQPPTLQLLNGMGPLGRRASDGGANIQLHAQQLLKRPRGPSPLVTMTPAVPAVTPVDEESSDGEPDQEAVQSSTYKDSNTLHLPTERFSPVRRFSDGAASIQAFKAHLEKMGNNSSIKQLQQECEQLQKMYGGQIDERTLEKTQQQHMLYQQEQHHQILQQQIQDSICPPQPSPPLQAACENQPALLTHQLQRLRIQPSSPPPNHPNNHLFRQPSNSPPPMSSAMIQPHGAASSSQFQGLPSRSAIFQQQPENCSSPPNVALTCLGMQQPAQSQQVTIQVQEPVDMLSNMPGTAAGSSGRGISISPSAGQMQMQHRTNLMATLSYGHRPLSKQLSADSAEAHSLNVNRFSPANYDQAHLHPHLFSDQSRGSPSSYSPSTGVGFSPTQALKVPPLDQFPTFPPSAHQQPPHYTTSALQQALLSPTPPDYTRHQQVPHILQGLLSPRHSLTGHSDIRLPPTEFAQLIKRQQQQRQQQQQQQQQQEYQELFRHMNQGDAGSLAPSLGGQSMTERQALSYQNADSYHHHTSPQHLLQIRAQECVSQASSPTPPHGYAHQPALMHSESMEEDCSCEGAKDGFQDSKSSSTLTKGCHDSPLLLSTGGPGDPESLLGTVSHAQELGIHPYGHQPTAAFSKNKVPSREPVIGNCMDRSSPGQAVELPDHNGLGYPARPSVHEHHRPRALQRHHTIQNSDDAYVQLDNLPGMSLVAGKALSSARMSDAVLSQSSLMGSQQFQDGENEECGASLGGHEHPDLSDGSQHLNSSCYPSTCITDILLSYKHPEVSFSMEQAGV
Chain of Serine/threonine-protein kinase 25 (Homo sapiens) (O00506 whole entry, looked up): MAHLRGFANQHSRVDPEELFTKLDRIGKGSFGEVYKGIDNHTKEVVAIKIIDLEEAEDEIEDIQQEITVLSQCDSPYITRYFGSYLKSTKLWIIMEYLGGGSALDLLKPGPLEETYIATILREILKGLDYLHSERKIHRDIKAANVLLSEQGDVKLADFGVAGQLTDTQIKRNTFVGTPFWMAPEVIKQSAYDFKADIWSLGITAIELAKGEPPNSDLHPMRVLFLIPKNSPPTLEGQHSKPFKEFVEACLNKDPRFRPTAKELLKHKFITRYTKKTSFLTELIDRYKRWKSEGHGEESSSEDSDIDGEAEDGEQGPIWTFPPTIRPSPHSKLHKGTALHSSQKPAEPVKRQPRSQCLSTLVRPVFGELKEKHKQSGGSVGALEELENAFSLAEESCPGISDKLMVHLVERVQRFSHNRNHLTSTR
Chain of Proto-oncogene tyrosine-protein kinase Src (Homo sapiens) (P12931 2-536 limits assumed): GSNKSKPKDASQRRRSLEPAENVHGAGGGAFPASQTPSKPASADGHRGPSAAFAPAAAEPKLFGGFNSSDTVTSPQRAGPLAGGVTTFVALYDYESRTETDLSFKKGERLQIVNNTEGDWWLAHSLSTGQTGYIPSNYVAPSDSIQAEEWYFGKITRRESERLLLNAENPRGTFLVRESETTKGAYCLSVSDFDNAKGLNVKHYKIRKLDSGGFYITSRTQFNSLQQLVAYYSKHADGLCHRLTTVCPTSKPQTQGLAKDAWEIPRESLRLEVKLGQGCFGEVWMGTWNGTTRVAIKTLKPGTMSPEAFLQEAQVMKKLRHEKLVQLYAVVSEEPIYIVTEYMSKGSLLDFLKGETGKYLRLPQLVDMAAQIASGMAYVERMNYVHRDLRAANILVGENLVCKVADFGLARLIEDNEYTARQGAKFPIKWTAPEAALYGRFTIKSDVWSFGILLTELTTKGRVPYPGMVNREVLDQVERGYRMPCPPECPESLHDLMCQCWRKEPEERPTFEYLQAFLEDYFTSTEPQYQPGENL

**Q.** With CNC(=O)c1ccccc1Oc1nc(Nc2cc(OC)c(OC)c(OC)c2)ncc1Br as the compound, how does the inhibition [1] read?
**A.** Its inhibition is 0%.

**Q.** And the inhibition [2]?
**A.** The inhibition was 0%.

**Q.** And the inhibition [3]?
**A.** Its inhibition is 8%.

**Q.** What about the inhibition [4] of the same compound?
**A.** The inhibition was 2%.

**Q.** What about the inhibition [5] of the same compound?
**A.** The inhibition was 12%.

**Q.** What about the fold change (FC) [6] of the same compound?
**A.** Its fold change (FC) is 0.12.

**Q.** And the fold change (FC) [7]?
**A.** The fold change (FC) was 0.03.

**Q.** CC(C)[C@H](NC(=O)c1cc(-c2cnn3cc(-c4ccc(OCCN5CCCCC5)cc4)cnc23)cs1)C(F)(F)F was tested. Which inhibition [8] did it give?
**A.** Its inhibition is 0%.

**Q.** What about the inhibition [9] of the same compound?
**A.** The inhibition was 1%.

**Q.** What about the fold change (FC) [10] of the same compound?
**A.** The fold change (FC) was 0.1.

**Q.** What about the fold change (FC) [11] of the same compound?
**A.** The fold change (FC) was 0.17.

**Q.** Which results are given for O=C(N[C@@H](C1CC1)C(F)(F)F)c1cc(-c2cnn3cc(-c4ccc(F)cc4)cnc23)cs1?
**A.** inhibition [12]: 49%; inhibition [13]: 19%
